# Experimental data reported in ChEMBL document CHEMBL1212873, “Inactivation of protein tyrosine phosphatases by oltipraz and other cancer chemopreventive 1,2-dithiole-3-thiones” (Bioorg Med Chem, 2010).
# Activity calls are given as the source filed them. No cut-off for these calls is given here.
# Columns and labels:
# [1] = target: T1, Tyrosine-protein phosphatase non-receptor type 1 (Homo sapiens) (UniProt P18031); conditions: 50 uM
# T1 sequence (whole entry): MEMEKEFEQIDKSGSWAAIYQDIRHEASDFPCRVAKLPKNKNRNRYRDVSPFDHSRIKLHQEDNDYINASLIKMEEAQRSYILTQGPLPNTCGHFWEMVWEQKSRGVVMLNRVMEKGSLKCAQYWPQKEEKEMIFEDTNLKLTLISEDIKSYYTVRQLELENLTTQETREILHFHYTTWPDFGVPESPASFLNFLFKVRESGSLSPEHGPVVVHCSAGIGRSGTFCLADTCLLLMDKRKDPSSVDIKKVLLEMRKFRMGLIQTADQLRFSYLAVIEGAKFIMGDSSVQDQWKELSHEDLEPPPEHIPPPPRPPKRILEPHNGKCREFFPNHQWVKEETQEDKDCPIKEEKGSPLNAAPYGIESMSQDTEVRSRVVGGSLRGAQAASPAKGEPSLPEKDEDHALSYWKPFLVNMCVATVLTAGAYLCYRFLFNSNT
# [2] = target: T2, Tyrosine-protein phosphatase non-receptor type 11 (Homo sapiens) (UniProt Q06124); conditions: 10 to 50 uM
# T2 sequence (whole entry): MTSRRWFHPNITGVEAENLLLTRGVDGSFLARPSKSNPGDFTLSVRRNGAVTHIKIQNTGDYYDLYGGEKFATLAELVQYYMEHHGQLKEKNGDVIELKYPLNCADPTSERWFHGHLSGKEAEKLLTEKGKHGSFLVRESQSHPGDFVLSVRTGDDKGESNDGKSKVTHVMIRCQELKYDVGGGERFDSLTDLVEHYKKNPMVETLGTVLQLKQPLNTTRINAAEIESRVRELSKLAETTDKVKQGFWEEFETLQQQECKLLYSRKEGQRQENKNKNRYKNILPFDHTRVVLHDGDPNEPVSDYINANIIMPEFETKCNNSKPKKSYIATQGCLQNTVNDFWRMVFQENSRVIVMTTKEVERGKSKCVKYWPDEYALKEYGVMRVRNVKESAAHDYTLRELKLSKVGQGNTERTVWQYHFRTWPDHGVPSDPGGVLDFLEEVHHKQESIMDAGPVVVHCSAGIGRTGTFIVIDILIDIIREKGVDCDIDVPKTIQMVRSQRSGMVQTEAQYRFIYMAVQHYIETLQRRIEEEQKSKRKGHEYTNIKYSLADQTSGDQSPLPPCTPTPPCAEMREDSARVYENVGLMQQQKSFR
# [3] = target: T1, Tyrosine-protein phosphatase non-receptor type 1 (Homo sapiens); conditions: 50 uM; remark: listed apart in the source
# [4] = target: T1, Tyrosine-protein phosphatase non-receptor type 1 (Homo sapiens); experiment: Competitive inhibition of human PTP1B catalytic subunit assessed as enzyme inactivation at 25 uM after 15 mins by spectrophotometry
# Summary of the method: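 Thiol-free PTP1B (12.5 nM final) with compound at 25 µM and 20 mM pNPP in 50 mM Tris, 50 mM bis-Tris, 100 mM sodium acetate, 10 mM DETAPAC, 1% DMF, pH 7.2, 23 °C. Activity loss followed at 410 nm; apparent inactivation rate from first-order fit of progress curves; mean of three experiments.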
# [5] = target: T1, Tyrosine-protein phosphatase non-receptor type 1 (Homo sapiens); conditions: 2 to 50 uM
# [6] = target: T2, Tyrosine-protein phosphatase non-receptor type 11 (Homo sapiens); conditions: 10 to 50 uM; remark: listed apart in the source
# [7] = target: T1, Tyrosine-protein phosphatase non-receptor type 1 (Homo sapiens); conditions: 2 to 50 uM; remark: listed apart in the source
# [8] = target: T1, Tyrosine-protein phosphatase non-receptor type 1 (Homo sapiens); conditions: 2 to 50 uM; remark: listed apart in the source
# [9] = target: T1, Tyrosine-protein phosphatase non-receptor type 1 (Homo sapiens); conditions: 50 uM; remark: listed apart in the source
# [10] = target: T2, Tyrosine-protein phosphatase non-receptor type 11 (Homo sapiens); conditions: 10 to 50 uM; remark: listed apart in the source
# [11] = target: T1, Tyrosine-protein phosphatase non-receptor type 1 (Homo sapiens); conditions: 2 to 50 uM; remark: listed apart in the source
# [12] = target: T1, Tyrosine-protein phosphatase non-receptor type 1 (Homo sapiens); conditions: 50 uM; remark: listed apart in the source
# [13] = target: T1, Tyrosine-protein phosphatase non-receptor type 1 (Homo sapiens); conditions: 2 to 50 uM; remark: listed apart in the source
# [14] = target: T2, Tyrosine-protein phosphatase non-receptor type 11 (Homo sapiens); experiment: Irreversible inhibition of SHP2 at 10 to 50 uM in presence of 100 mM dithiothreitol
inhibition [1],inhibition [2],inhibition [3] [%],inhibition [4],inhibition [5],inhibition [6],inhibition [7],inhibition [8],inhibition [9] [%],inhibition [10],inhibition [11],inhibition [12] [%],inhibition [13],inhibition [14],Structure (SMILES)
inactive,inactive,50,Active,Active,inactive,tde,Active,> 97,Active,Active,70,Active,–,Cc1c(-c2cnccn2)ssc1=S
–,–,–,Active,–,–,–,–,–,–,–,–,–,inactive,S=c1ccss1
–,–,–,Active,–,–,–,–,–,–,–,–,–,–,COc1ccc(-c2cc(=S)ss2)cc1
